Reference: ChEMBL document CHEMBL1138590, “Discovery of novel dihydro-9,10-ethano-anthracene carboxamides as glucocorticoid receptor modulators” (Bioorg Med Chem Lett, 2009)
pEC50, pKi: −log10 of the molar value.

Experiments:
Glucocorticoid receptor [1] = target: T1, Glucocorticoid receptor (Homo sapiens, UniProt P04150); test: Transrepression activity at GR in PMA-stimulated human A549 cells assessed as inhibition of AP1 response element-induced luciferase reporter gene activity; type: cell-based
T1 sequence (P04150 whole entry): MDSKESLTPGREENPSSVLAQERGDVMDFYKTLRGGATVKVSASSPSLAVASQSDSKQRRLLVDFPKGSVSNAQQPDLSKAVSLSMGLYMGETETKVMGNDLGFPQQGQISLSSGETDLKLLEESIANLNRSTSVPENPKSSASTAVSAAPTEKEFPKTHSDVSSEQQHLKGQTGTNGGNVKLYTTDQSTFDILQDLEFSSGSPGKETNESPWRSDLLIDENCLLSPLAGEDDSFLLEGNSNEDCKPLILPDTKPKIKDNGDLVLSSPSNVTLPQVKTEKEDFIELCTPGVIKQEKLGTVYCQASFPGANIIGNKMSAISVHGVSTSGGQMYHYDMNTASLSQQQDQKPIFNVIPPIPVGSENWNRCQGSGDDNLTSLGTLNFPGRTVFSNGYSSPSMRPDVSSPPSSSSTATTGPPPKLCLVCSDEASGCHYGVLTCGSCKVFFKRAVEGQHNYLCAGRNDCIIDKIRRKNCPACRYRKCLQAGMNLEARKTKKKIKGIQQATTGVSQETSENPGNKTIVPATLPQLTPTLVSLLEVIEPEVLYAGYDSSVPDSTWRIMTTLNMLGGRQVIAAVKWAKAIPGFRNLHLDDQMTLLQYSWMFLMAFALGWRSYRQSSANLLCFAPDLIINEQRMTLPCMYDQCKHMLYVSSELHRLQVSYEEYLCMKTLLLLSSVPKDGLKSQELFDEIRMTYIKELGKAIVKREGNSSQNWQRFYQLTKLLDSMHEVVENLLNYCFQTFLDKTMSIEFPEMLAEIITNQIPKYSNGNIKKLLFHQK

[2] = target: T2, Mineralocorticoid receptor (Homo sapiens) (UniProt P08235); test: Antagonist activity at mineralocorticoid receptor in human A549 cells assessed as inhibition of 1.25 nM aldosterone-induced effect at 0.1 uM; type: functional, cell-based
T2 sequence (whole entry): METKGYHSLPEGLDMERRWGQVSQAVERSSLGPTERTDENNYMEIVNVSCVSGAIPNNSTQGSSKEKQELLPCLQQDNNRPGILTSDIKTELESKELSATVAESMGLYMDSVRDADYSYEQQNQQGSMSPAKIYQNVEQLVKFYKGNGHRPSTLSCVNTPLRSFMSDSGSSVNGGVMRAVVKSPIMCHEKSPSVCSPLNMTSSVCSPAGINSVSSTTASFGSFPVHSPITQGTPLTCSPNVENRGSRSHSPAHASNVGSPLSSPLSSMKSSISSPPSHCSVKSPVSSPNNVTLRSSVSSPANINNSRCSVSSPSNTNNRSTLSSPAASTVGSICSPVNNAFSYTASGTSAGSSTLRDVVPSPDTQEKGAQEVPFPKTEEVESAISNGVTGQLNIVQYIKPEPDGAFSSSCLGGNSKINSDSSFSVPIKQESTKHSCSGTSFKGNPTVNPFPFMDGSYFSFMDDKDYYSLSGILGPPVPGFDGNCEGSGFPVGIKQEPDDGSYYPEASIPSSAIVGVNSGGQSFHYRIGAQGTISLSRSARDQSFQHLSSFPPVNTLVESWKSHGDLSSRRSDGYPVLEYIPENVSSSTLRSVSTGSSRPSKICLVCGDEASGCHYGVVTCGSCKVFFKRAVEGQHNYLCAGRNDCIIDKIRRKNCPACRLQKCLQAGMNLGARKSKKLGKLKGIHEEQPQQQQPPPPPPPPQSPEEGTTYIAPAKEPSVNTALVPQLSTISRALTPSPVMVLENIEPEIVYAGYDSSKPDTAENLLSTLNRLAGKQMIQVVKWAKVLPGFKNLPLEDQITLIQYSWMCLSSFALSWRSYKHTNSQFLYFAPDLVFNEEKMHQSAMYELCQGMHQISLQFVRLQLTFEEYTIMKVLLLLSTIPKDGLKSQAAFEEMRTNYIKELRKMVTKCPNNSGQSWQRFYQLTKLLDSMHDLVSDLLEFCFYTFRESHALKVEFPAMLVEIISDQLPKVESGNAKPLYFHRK

Glucocorticoid receptor [3] = target: T1, Glucocorticoid receptor; test: Displacement of FITC-dexamethasone from human recombinant glucocorticoid receptor alpha by fluorescence polarization assay
Estrogen receptor = target: T3, Estrogen receptor (Homo sapiens, UniProt P03372); test: Displacement of […] from estrogen receptor alpha by fluorescence polarization assay
T3 sequence (P03372 whole entry): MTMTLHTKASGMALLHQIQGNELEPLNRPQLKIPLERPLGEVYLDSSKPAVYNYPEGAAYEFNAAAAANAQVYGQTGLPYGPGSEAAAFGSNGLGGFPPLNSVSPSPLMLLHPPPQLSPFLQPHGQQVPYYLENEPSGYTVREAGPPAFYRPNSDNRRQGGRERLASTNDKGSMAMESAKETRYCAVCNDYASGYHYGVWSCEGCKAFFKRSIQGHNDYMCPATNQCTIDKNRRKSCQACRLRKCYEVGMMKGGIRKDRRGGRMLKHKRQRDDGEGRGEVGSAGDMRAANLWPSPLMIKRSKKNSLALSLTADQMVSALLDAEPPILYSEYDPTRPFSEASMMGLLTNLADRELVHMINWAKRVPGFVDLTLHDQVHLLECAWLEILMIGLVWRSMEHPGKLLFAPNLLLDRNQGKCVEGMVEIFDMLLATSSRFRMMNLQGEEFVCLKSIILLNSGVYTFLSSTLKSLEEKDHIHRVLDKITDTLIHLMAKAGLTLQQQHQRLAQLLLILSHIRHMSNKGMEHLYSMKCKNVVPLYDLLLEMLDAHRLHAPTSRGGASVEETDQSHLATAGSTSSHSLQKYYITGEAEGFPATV
Procedure, shortened: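 Fluorescence polarization competition binding: the test compound competes with a fluorescently labelled ligand for binding to the full-length receptor or its ligand-binding domain. IC50 is fitted from the polarization signal with a four-parameter logistic equation. Ki is derived by Cheng–Prusoff, Ki = IC50/(1 + ligand concentration/Kd). Values are means of duplicate experiments.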

C[C@@]1(C(=O)Nc2nccs2)CC2c3ccccc3C1c1ccccc12
pEC50 (Glucocorticoid receptor [1]): 6.94
inhibition [2]: 3%
pKi (Glucocorticoid receptor [3]): 8.89
pKi (Estrogen receptor): 4.82

C[C@@]1(C(=O)Nc2nccs2)CC2(C#N)c3ccccc3C1c1ccccc12
pEC50 (Glucocorticoid receptor [1]): 6.61
inhibition [2]: 47%
pKi (Glucocorticoid receptor [3]): 9.05
pKi (Estrogen receptor): 4.58
